RGS4 inh – RGS4 inhibitors, primary screen, cell-based, HEK293 M3R inducible RGS4, calcium flux; AID 463165, 2010; Regulator of G-protein signaling 4 (Homo sapiens), P49798; B-score at 10 µM; hit rate 0.45% among 310,000; Fluo-4 calcium flux; stronger effect = higher value; triggered by carbachol at its EC20;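 active = B-score, a plate-corrected calcium signal, over three deviations above library mean, with baseline fluorescence within five deviations of library mean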;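 also: RGS4 expression induced by doxycycline in cells with stable M3 receptor; B-score is computed from the integrated fluorescence ratio over baseline after carbachol; higher B-score means a larger calcium signal and so more RGS4 inhibition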
Target sequence (P49798 whole entry, looked up): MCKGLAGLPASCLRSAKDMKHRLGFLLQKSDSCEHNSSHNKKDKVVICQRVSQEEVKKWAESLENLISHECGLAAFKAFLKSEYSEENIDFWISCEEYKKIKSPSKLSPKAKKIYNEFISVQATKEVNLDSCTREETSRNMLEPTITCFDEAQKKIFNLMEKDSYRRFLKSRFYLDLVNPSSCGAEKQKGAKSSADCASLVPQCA
MrgX1 allo act – positive allosteric modulators of MrgX1, primary screen, HEK293 cells, Fluo-4 calcium flux | Mas-related G-protein coupled receptor member X1 (Homo sapiens), Q96LB2 | FDSS; stronger effect = higher value | B-score at 10 µM | hit rate 0.63% among 310,000;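 active = plate-corrected calcium response at least 3 library SD above typical, normal starting fluorescence, not activating the receptor alone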;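 also: compound read alongside a low EC10 to EC30 dose of BAM8-22 agonist; peak minus trough fluorescence over baseline measured at the second addition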
Target sequence (Q96LB2 whole entry, looked up): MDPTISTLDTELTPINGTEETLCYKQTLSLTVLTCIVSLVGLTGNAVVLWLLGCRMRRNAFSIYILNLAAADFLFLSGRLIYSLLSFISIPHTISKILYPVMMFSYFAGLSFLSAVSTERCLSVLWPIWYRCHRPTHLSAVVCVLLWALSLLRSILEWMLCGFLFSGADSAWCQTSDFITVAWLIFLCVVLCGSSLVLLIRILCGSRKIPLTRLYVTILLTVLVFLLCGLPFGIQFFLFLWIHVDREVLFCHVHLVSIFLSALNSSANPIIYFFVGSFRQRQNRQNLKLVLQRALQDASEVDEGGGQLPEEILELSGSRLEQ
RGS4 act – RGS4 potentiators or activators, primary screen, cell-based, HEK293 M3R inducible RGS4, calcium flux; B-score at 10 µM; carbachol calcium flux Fluo4; stronger effect = lower value; hit rate 0.92% among 310,000;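 active = B-score of the integrated calcium signal more than 4 SD below the library mean, with starting fluorescence not abnormally high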;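 also: negative B-score means reduced calcium response which marks RGS4 activation or potentiation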
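Material: Inducible-RGS4 HEK293 cells carrying M3 receptor; also added: carbachol at ECmax as muscarinic agonist stimulus; incubation: compound preincubation 20 min at room temperature before agonist; signal: Fluo4-AM (2 µM) calcium-flux fluorescence, kinetic read; measure: integrated calcium ratio converted to B score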
MrgX1 antag – antagonists of human MrgX1 receptor, primary screen, HEK293 cells, Fluo-4 calcium flux. BAM8-22 antagonism; stronger effect = lower value. B-score at 10 µM. hit rate 1.3% among 310,000. AID 588676, 2011;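 active = calcium-response B-score plate-corrected more than 3 library SD below zero, starting fluorescence within 5 deviations, no agonist response on first addition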;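 also: peak minus trough fluorescence over baseline after final BAM8-22 challenge near maximal dose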
MrgX1 agonist – agonists of human MrgX1 receptor, primary screen, HEK293 cells, Fluo-4 calcium flux; hit rate 0.44% among 310,000; B-score at 10 µM; Fluo-4 calcium fluorescence, agonist mode; stronger effect = higher value; Mas-related G-protein coupled receptor member X1 (Homo sapiens), Q96LB2;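 active = calcium response B-score plate-corrected fluorescence ratio at least 3 library SD, with starting fluorescence B-score inside 5 SD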
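times = overnight plating, then 30 min 37 °C plus 30 min room-temperature dye loading | assay system = stable human MrgX1 HEK293 cell line | input = fifteen thousand cells per well | signal = kinetic calcium dye fluorescence, Fluo-4 NW | dosing = compound delivered in addition one of three | read-out = B-scored fluorescence response ratio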
MrgX1 antag conf – MrgX1 receptor antagonists, duplicate retest, confirmation, HEK293 cells, Fluo-4 calcium flux | remaining BAM8-22 calcium response % of control (stronger effect = lower value), % at 10 µM | shares compounds with MrgX1 antag | hit rate 19% among 2,300 | BAM8-22 calcium flux; stronger effect = lower value;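 active = remaining agonist calcium response no higher than 100% minus 3 SD of agonist-only control wells, with starting fluorescence near control levels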;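 also: agonist BAM8-22 given at a near maximal EC90 to ECmax level; peak minus minimum fluorescence divided by baseline after agonist addition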
HEK293 Ca flux – nonspecific calcium signal in parental HEK293, confirmation, counter-screen for MrgX1 antagonist project, parental HEK293 cells, Fluo-4 calcium flux. shares compounds with MrgX1 antag. hit rate 2% among 4,000. fluorescence ratio F(max-min)/F0 at 10 µM. Fluo-4 calcium fluorescence, FDSS;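 active = duplicate-averaged calcium fluorescence ratio at least three times the standard deviation of buffer wells, a nonspecific response in parental cells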
HEK293 Ca counter – calcium response in parental HEK293 cells, primary screen, counter-screen for MrgX1 allosteric activator project, cell-based, Fluo-4 calcium flux, duplicate | Fluo-4 fluorescence ratio; stronger effect = higher value | shares compounds with MrgX1 antag | AID 624114, 2012 | fluorescence ratio F(max-min)/F0 at 10 µM | hit rate 0.4% among 4,000;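 active = calcium fluorescence ratio, averaged over duplicates, at least 3 SD of the buffer-well ratio, meaning a nonspecific response in receptor-free cells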;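 also: untransfected parental HEK293 lacking MrgX1 used as counterscreen for MrgX1 allosteric activators; fluorescence change taken during the second addition on a kinetic imager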
HEK293 Ca cntr2 – calcium response in parental HEK293 cells, primary screen, counter-screen for MrgX1 agonist project, cell-based, Fluo-4 calcium flux, duplicate, agonist mode. Fluo-4 calcium fluorescence (FDSS); stronger effect = higher value. shares compounds with MrgX1 antag. hit rate 8.7% among 4,000. fluorescence ratio F(max-min)/F0 at 10 µM;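 active = calcium fluorescence ratio at least three times the spread of buffer wells, meaning a non-specific response in parental cells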
Active calls of the source: *; i = inactive; . = not tested or not shown. An excerpt weighted towards active compounds, which were near 3.5% of everything screened.

SMILES	RGS4 inh	MrgX1 allo act	RGS4 act	MrgX1 antag	MrgX1 agonist	MrgX1 antag conf	HEK293 Ca flux	HEK293 Ca counter	HEK293 Ca cntr2
COc1cc(C)c(NC(=S)Nc2ccc(Cl)c(Cl)c2)cc1OC	i	i	i	-5.3*	i	66%*	i	i	i
Cc1ccc(-c2nnc(N3CCCCC3)c3ccccc23)cc1	i	i	i	i	i	.	.	.	.
O=C(NCC1CCCO1)/C(=C\c1ccccc1)NC(=O)c1ccccc1 (stereo not drawn)	i	i	i	i	i	.	.	.	.
Oc1cccc(C(O)CNCc2ccc(-c3ccccc3)cc2)c1 (stereo not drawn)	i	i	i	i	i	.	.	.	.
O=[N+]([O-])c1cc(C(F)(F)F)ccc1NCCCCNS(=O)(=O)c1ccc(Cl)cc1	i	i	i	i	i	.	.	.	.
Cc1ccc(Cl)cc1NC(=O)C(=O)N1CCCCC1	i	i	i	i	i	.	.	.	.
CCC(=O)Nc1ccc(Br)cn1	i	i	i	-5.4*	i	i	i	i	i
CSc1ccccc1NC(=O)CCn1c(=O)sc2ccccc21	i	i	i	-6.3*	i	i	i	i	i
O=C(O)[C@H](Cc1ccccc1)N1C(=O)c2c(Cl)c(Cl)c(Cl)c(Cl)c2C1=O	i	i	i	-8.6*	i	i	i	i	i
COc1ccc2c(c1)c(C(=O)CN1CCCCC1)c(C)n2C	i	i	i	i	i	.	.	.	.
O=C(CCN1CCN(CCO)CC1)Nc1ccc(Br)cc1	i	i	i	i	i	.	.	.	.
CCCN(CC(=O)Nc1ccccc1C)C(=O)c1ccc(Cl)c(S(=O)(=O)N2CCCC2)c1	i	i	i	i	i	.	.	.	.
Cc1cccc2cc(CN(CC3CCCO3)C(=O)c3ccco3)c(=O)[nH]c12 (stereo not drawn)	i	i	i	-8.3*	i	i	i	i	i
CCn1c(SCC(=O)Nc2ccc(N(C)C)cc2)nnc1-c1cccc(C)c1	i	i	i	i	i	.	.	.	.
O=C(N/N=C\c1c(O)ccc2ccccc12)c1ccc(O)cc1	i	i	i	i	i	.	.	.	.
Nc1nonc1-c1noc(CCCN2C(=O)c3ccccc3C2=O)n1	i	i	i	-6.6*	i	i	i	i	i
Nc1ccc2c3c(cccc13)CC2	i	i	i	-7.5*	i	85%*	i	i	i
O=C(CSc1nnc(-c2ccncc2)o1)c1ccc2c(c1)OCCO2	i	i	i	i	i	.	.	.	.
COc1ccccc1-c1nnc(SCc2nc3ccccc3s2)n1C	i	i	i	-5.8*	i	i	i	i	i
O=c1[nH]c2ccc(NC(=S)Nc3ccc(Cl)cc3)cc2[nH]1	i	i	i	i	i	.	.	.	.

Compound activity (PubChem)
